This note sets out measurements from ChEMBL document CHEMBL1139454, “NMR structural characterization of peptide inhibitors bound to the Hepatitis C virus NS3 protease: design of a new P2 substituent” (J Med Chem, 2004).

pIC50: −log10 of the molar value. Non-standard residues stand in square brackets, D forms with d. Residues, ends and D or L forms follow the SMILES beside them. Nva = CCC[C@H](N)C(=O)O

The target of one test is NS3 (Hepatitis C virus, UniProt A3EZJ3). As to the kind of experiment: Inhibitory activity against hepatitis C virus NS3 protease. Also on record: species or system Hepacivirus hominis. The gist of the method: (§1)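 Genotype 1b NS3–NS4A heterodimer at 1.5 nM, incubated 45 min at 23 °C with serially diluted inhibitor and 5 μM internally quenched fluorogenic substrate anthranilyl-DDIVPAbu[C(O)-O]-AMY(3-NO₂)TW-OH. Buffer was 50 mM Tris-HCl pH 8.0, 0.25 M sodium citrate, 0.01% n-dodecyl-β-D-maltoside, 1 mM TCEP. Stopped with 1 M MES pH 5.8; product fluorescence read at ex 320/em 405 nm. IC50 from Hill-model nonlinear fit of % inhibition.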
Chain of NS3 (A3EZJ3 whole entry): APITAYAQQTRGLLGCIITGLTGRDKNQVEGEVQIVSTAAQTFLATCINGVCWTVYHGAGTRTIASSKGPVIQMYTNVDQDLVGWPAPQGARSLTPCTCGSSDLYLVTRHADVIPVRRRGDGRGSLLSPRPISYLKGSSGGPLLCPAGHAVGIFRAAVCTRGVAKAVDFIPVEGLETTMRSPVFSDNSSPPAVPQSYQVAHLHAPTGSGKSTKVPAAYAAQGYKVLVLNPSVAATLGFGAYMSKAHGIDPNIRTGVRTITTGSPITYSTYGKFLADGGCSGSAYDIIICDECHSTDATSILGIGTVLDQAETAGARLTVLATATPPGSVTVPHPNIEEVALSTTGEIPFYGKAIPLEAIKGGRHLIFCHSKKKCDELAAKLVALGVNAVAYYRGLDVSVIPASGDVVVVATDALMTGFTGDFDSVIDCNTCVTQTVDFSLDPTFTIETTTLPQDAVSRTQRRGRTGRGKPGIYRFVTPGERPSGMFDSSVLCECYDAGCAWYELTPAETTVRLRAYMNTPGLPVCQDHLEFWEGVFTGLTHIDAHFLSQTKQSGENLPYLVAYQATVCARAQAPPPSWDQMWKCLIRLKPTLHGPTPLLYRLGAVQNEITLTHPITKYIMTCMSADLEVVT
On to `C=C[C@@H]1C[C@]1(NC(=O)C1CC(Oc2cccc(-c3ccccc3)c2)CN1C(=O)[C@@H](NC(=O)[C@@H](NC(C)=O)C1CCCCC1)C(C)C)C(=O)O` (single isomer, unassigned), for which the pIC50 was 6.92. The same measure, in the same setting: to `CC(=O)N[C@H](C(=O)N[C@H](C(=O)N1CC(Oc2cccc(-c3cccc([N+](=O)[O-])c3)c2)CC1C(=O)NC1(C(=O)O)CC1)C(C)C)C1CCCCC1` (single isomer, unassigned) belongs 5.40; to `CC(=O)N[C@H](C(=O)N[C@H](C(=O)N1CC(Oc2cccc(Br)c2)CC1C(=O)NC1(C(=O)O)CC1)C(C)C)C1CCCCC1` (single isomer, unassigned), 4.28; to `C=CC1C[C@]1(NC(=O)[C@@H]1C[C@@H](Oc2cc(-c3ccccc3)nc3ccccc23)CN1C(=O)[C@@H](NC(C)=O)C(C)C)C(=O)O` (some centres not stated), 5.52.

Take `CC(=O)N[C@H](C(=O)N[C@H](C(=O)N1CC(Oc2cccc(-c3ccccc3)c2)CC1C(=O)NC1(C(=O)O)CC1)C(C)C)C1CCCCC1` (single isomer, unassigned): the pIC50 was 5.21. On the same count and under the same terms, to `CC(=O)N[C@H](C(=O)N[C@H](C(=O)N1CC(Oc2ccnc3ccccc23)CC1C(=O)NC1(C(=O)O)CC1)C(C)C)C1CCCCC1` (single isomer, unassigned) belongs 5.66. `CC(=O)N[C@H](C(=O)N[C@H](C(=O)N1CC(OCc2cccc3ccccc23)CC1C(=O)NC1(C(=O)O)CC1)C(C)C)C1CCCCC1` (single isomer, unassigned) had a pIC50 of 5.40. The same measure, in the same setting: under `CC(=O)N[C@H](C(=O)N[C@H](C(=O)N1CC(Oc2cc(-c3ccccc3)nc3ccccc23)CC1C(=O)NC1(C(=O)O)CC1)C(C)C)C1CCCCC1` (single isomer, unassigned) stands 6.43; under `C=C[C@@H]1C[C@]1(NC(=O)C1CC(Oc2cc(-c3ccccc3)nc3ccccc23)CN1C(=O)[C@@H](NC(=O)[C@@H](NC(C)=O)C1CCCCC1)C(C)C)C(=O)O` (single isomer, unassigned), 7.89; under `C=C[C@@H]1C[C@]1(NC(=O)C1CC(Oc2ccnc3ccccc23)CN1C(=O)[C@@H](NC(=O)[C@@H](NC(C)=O)C1CCCCC1)C(C)C)C(=O)O` (single isomer, unassigned), 6.96.

Molecule `CC(=O)N[C@H](C(=O)N[C@H](C(=O)N1CC(Oc2ccnc3cc(C(F)(F)F)ccc23)CC1C(=O)NC1(C(=O)O)CC1)C(C)C)C1CCCCC1` (single isomer, unassigned) showed a pIC50 of 5.10.

Test system in a further test: not listed separately
Nature of the test: Inhibitory activity against hepatitis C virus (NS3 protease. The arrangement: species or system Hepacivirus hominis. The gist of the method: as §1
The molecule `CCC[C@H](NC(=O)[C@@H]1CCCN1C(=O)[C@@H](NC(=O)[C@@H](NC(=O)[C@H](CC(=O)O)NC(=O)[C@H](CC(=O)O)NC(C)=O)[C@@H](C)CC)C(C)C)C(=O)O` (Ac-DDIVP[Nva]-OH) had a pIC50 of 3.82.
